The record followed here is ChEMBL document CHEMBL1125582, “4-hydroxythiazole inhibitors of 5-lipoxygenase” (J Med Chem, 1991).

Broadly, the inhibition is the change of the read-out against control, counted positive when it falls. Lower therefore signals little suppression. For orientation: IC50 means the concentration that gives 50% inhibition.

Assay [1] addresses T1, Polyunsaturated fatty acid 5-lipoxygenase (Rattus norvegicus) (UniProt P12527).
T1 sequence (whole entry): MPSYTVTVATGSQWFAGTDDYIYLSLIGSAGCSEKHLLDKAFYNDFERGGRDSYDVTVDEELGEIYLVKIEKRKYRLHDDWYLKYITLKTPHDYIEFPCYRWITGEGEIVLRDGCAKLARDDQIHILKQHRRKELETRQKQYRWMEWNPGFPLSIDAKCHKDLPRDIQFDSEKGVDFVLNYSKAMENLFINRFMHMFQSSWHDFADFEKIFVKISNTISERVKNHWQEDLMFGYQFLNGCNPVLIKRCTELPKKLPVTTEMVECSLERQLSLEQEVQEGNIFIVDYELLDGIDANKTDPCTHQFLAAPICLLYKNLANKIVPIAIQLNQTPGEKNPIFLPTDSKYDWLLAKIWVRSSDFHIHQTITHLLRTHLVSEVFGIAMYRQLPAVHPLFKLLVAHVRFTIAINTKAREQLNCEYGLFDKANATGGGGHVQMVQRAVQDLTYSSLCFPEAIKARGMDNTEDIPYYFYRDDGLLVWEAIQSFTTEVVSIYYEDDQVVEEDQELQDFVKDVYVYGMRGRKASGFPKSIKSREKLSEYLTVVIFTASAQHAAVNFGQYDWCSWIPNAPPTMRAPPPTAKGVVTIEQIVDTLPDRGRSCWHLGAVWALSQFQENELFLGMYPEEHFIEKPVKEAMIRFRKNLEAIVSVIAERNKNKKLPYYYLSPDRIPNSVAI
Nature of the assay: The compound was tested for the in vitro inhibition of 5-lipoxygenase (5-lo) from the 20000 g supernatant of RBI-1 cells at a concentration of 32 uM. It counts as cell-based. The gist of the method:
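RBL-1 cell homogenate, 20000g supernatant (7.5 × 10⁶ cell equiv/mL), preincubated 20 min at 37 °C with inhibitor or 2% Me₂SO vehicle in pH 6.8 BES/PIPES/EDTA/NaCl/CaCl₂ buffer; reaction started with 66 μM [¹⁴C]arachidonic acid. [¹⁴C]-5-HETE counted by scintillation, corrected by [³H]-5-HETE recovery; percent reduction vs control, single 32 μM concentration.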

Assay [2] concerns the target T1, Polyunsaturated fatty acid 5-lipoxygenase (Rattus norvegicus). The experiment in a line: The compound was tested for the in vitro inhibition of 5-lipoxygenase (5-lo) from the 20000 g supernatant of RBI-1 cells measured at a concentration of 30 uM. The assay is classed as cell-based. The gist of the method:
(§1)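 20000g supernatant of homogenized RBL-1 cells (7.5 × 10⁶ cell equiv/mL) preincubated 20 min at 37 °C with inhibitor or 2% Me₂SO vehicle in pH 6.8 BES/PIPES buffer with EDTA, NaCl, 0.7 mM CaCl₂. Reaction started with 66 μM [¹⁴C]arachidonic acid. [¹⁴C]-5-HETE counted by scintillation, corrected for [³H]-5-HETE recovery.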

Assay [3] concerns the target T2, Arachidonate 12-lipoxygenase (Rattus norvegicus) (UniProt Q02759).
T2 sequence (whole entry): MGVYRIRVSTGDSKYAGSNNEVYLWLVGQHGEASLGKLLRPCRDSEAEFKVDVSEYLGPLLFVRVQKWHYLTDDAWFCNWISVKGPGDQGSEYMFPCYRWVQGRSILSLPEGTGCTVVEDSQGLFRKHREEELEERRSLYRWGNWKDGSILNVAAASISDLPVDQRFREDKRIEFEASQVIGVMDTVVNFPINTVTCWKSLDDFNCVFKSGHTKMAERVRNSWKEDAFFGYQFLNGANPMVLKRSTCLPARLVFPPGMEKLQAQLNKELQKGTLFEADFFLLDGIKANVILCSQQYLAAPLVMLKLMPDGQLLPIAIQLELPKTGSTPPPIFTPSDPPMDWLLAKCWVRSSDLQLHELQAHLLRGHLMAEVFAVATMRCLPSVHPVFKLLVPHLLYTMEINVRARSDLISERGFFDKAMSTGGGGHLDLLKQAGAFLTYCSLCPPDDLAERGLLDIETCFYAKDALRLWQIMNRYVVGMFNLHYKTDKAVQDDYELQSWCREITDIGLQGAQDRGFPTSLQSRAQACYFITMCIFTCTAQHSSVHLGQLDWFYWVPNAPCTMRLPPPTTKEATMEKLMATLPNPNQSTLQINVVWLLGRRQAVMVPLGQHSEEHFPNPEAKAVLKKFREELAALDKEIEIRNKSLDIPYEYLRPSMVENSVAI
Nature of the assay: The compound was tested for the in vitro inhibition of platelet 12-lipoxygenase at a concentration of 100 uM.

The test system of assay [4] is 15-lipoxygenase (Glycine max). The experiment in a line: The compound was tested for the in vitro inhibition of 15-lipoxygenase of soybean at a concentration of 10 uM. The settings on record: at 10 µM.
Assay [5] relates to cyclooxygenase (Ovis aries). The experiment in a line: The compound was tested for the in vitro inhibition of Prostaglandin G/H synthase of sheep seminal vesicle at a concentration of 30 uM.
For assay [6], the target named is T3, Polyunsaturated fatty acid 5-lipoxygenase (Homo sapiens, UniProt P09917).
T3 sequence (P09917 whole entry): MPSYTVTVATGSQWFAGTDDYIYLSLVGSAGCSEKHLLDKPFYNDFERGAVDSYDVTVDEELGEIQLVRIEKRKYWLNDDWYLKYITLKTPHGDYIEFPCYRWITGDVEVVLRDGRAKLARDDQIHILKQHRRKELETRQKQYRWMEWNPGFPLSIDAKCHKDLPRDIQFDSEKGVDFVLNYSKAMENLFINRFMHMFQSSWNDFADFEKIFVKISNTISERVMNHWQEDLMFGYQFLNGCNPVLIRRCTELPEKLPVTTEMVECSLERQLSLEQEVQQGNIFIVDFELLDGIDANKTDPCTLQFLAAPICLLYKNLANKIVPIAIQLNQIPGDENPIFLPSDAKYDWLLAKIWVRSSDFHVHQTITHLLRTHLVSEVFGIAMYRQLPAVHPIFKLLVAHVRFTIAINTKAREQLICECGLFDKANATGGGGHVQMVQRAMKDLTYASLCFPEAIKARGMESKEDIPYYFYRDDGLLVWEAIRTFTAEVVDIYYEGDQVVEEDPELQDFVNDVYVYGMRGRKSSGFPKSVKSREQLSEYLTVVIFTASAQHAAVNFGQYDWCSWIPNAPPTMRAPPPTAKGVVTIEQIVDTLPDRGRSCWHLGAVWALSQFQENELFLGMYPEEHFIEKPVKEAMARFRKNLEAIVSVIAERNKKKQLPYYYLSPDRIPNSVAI
Nature of the assay: The compound was tested for the inhibition of 5-lipoxygenase (5-lo) in human whole blood (HWBL). The assay is classed as tissue-based. The gist of the method:
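Heparinized (20 units/mL) human blood preincubated 15 min at 37 °C with compound or vehicle. Challenged with A23187 in DMSO (final 50 μM) for 30 min, then chilled and centrifuged. Plasma extracted with 4 volumes methanol for at least 2 h at 3 °C. LTB₄ measured by RIA or EIA.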

Assay [7] deals with T4, Polyunsaturated fatty acid 5-lipoxygenase (Rattus norvegicus, UniProt P12527).
T4 sequence (P12527 whole entry): T1 sequence (whole entry)
The experiment in a line: In vitro inhibition of 5-lipoxygenase (5-lo) from the 20000 g supernatant of RBI-1 cells. The assay is classed as cell-based.

For assay [8], the target named is T4, Polyunsaturated fatty acid 5-lipoxygenase. The experiment in a line: The compound was tested for the inhibition of 5-lipoxygenase (5-lo) in homogenized rat basophilic leukemia (RBL-1) cells. It counts as cell-based. The gist of the method: as §1
The target is the same in assay [9]. The experiment in a line: The compound was tested for the in vitro inhibition of 5-lipoxygenase from the 20000 g supernatant of RBI-1 cells. The assay is classed as cell-based. The gist of the method: as §1
Assay [10] concerns the target T2, Arachidonate 12-lipoxygenase (Rattus norvegicus). The experiment in a line: The compound was tested for the in vitro inhibition of platelet 12-lipoxygenase at a concentration of 30 uM.
Assay [11] relates to 15-lipoxygenase (Glycine max). The experiment in a line: The compound was tested for the in vitro inhibition of 15-lipoxygenase of soybean at a concentration of 100 uM. The settings on record: at 100 µM.

As to `COP(=O)(OC)Oc1nc(-c2ccccc2)sc1-c1ccccc1`, in assay [1], the inhibition was found to be 14%.
With `O=C1CSC(c2cccnc2)=N1`, the inhibition in assay [2] is 8%.
Consider `COC(=O)c1ccc(-c2nc(O)c(C)s2)cc1`, for which the inhibition in assay [3] worked out at 0%; in [4], 52%; in assay [5] it was 6%.
Regarding `CCCOC(=O)Oc1nc(-c2ccccc2)sc1CCC`, the IC50 in [6] amounted to 2200 nM; in assay [7], 3300 nM; in assay [8], 1400 nM.
On to `CN(O)C(=O)Cc1sc(-c2ccccc2)nc1O`, for which the IC50 in [9] came out at 4400 nM.
As to `O=C1CSC(c2ccccc2)=N1`, in assay [2], the inhibition stood at 26%.
Regarding `Oc1nc(-c2ccccc2)sc1-c1ccccc1`, the results for the inhibition in assay [10], in assay [11] and in assay [5] were 12%, 50% and 47%, respectively.
Turning to `Cc1sc(-c2ccccc2)nc1O`, the inhibition in assay [3] was determined as 51%; in assay [4], 44%; in assay [5], 32%.
